Data: publication PMC7429283 (ACS combinatorial science, 2020)

Experiments:
NTMT1 [1] = molecular target: T1, NTMT1 (Homo sapiens, UniProt Q9BV86); assay: MALDI-MS methylation inhibition assay; type: biochemical; conditions: data not shown
T1 sequence (Q9BV86 1-222): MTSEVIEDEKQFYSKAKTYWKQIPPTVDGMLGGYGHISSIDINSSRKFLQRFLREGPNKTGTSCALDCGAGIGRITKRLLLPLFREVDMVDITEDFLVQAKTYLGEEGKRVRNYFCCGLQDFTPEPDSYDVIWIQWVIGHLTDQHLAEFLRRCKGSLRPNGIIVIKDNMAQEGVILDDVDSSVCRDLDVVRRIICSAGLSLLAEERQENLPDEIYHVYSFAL

[2] = molecular target: cyclin-dependent kinase 1 (CDK1)/cyclin B; conditions: cited from earlier work
dopamine receptors = conditions: cited from earlier work
NTMT1 [3] = conditions: cited from earlier work
NTMT1 [4] = molecular target: T1, NTMT1; assay: SAHH-coupled ThioGlo3 fluorescence assay, 1536-well; type: biochemical; conditions: IC50, Epigenetic Library qHTS, 1 nM to 57 μM
How it was run: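 Final mix of His-NTMT1 125 nM, SAHH 10 μM, SAM 100 μM and ThioGlo3 15 μM in 25 mM Tris pH 7.5, 10 mM KCl, 0.01% Triton X-100. Test compounds were pin-transferred in qHTS dilution series, then SPKRIA peptide was added to 1 μM final (4 μL). Incubation was 30 min, read at Ex 340/Em 450. Fluorescence change from the initial read was normalized plate-wise to DMSO and Ac-RCC1-10 controls.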

NTMT1 [5] = molecular target: T1, NTMT1; assay: MTase-Glo luminescence assay, 1536-well; type: biochemical; conditions: IC50, Epigenetic Library qHTS, 1 nM to 57 μM
How it was run: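 His-tagged NTMT1 was expressed with IPTG induction at 15 °C overnight and purified on Ni-NTA. It was used at 125 nM final with 100 μM SAM in 4 μL wells. Optimized SAHH-ThioGlo3 conditions served as the starting point, with kit reagents at recommended concentrations. SAH was converted to ADP and read by luminescence. Data were normalized plate-wise to DMSO and Ac-RCC1-10 controls, then fitted to concentration-response curves.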

| inhibition in MS testing (NTMT1 [1]) | Compound | Km (NTMT1 [3]) [µM] | other results |
| --- | --- | --- | --- |
| no inhibition | COc1cc2nc(N3CCCC3)nc(NC3CC3)c2cc1OC [NCGC00249822] |  |  |
|  | CCn1cnc2c(Nc3cccc(Cl)c3)nc(N[C@@H]3CCCC[C@@H]3N)nc21 [CGP 74514A] |  | IC50 [2]: 0.031 µM |
|  | N[C@@H]1CCc2cc(O)c(O)cc2C1 [6,7-ADTN] |  | IC50 (dopamine receptors): 0.0017 µM |
|  | GPKRIA | 0.5 |  |
|  | APKRQSPLPP | 2 |  |
| no inhibition | [N-]=[N+]=Nc1nc2c(N)ncnc2n1[C@@H]1O[C@H](CO)[C@@H](O)[C@H]1O [8-Azidoadenosine] |  | IC50 (NTMT1 [4]): 17.1 to 24.3 µM; IC50 (NTMT1 [5]): 17.1 to 24.3 µM |
